Source: ChEMBL document CHEMBL3414559, “Novel C-4 heteroaryl 13-cis-retinamide Mnk/AR degrading agents inhibit cell proliferation and migration and induce apoptosis in human breast and prostate cancer cells and suppress growth of MDA-MB-231 human breast and CWR22Rv1 human prostate tumor xenografts in mice” (J Med Chem, 2015)

Assays:
[1] = tested on: MDA-MB-231; experiment: Growth inhibition of human MDA-MB-231 cells by MTT assay; format: functional
How it was run: (§1)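 Cells grown in RPMI 1640 with 10% FBS, plated at 2500 cells/well, treated across a dose range; growth read by MTT. GI50 taken from dose–response curves by nonlinear regression, at least three independent experiments.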

[2] = Growth inhibition of human SKBR3 cells by MTT assay; format: functional; conditions: SK-BR-3; how it was run: as §1
[3] = tested on: MDA-MB-468; experiment: Growth inhibition of human MDA-MB-468 cells by MTT assay; format: functional; how it was run: as §1
[4] = Growth inhibition of human PC3 cells by MTT assay; format: functional; conditions: PC-3; how it was run: as §1
[5] = tested on: MCF7; experiment: Growth inhibition of human MCF7 cells by MTT assay; format: functional; how it was run: as §1
[6] = Growth inhibition of human CWR22Rv1 cells by MTT assay; format: functional, CWR22R; conditions: 22Rv1; how it was run: as §1
[7] = tested on: LNCaP; experiment: Growth inhibition of human LNCAP cells by MTT assay; format: functional; how it was run: as §1

Row | Compound | GI50 [1] [µM] | GI50 [3] [µM] | GI50 [5] [µM] | GI50 [7] [µM] | GI50 [2] [µM] | GI50 [4] [µM] | GI50 [6] [µM]
1 | CC(=O)C1=C(O)C=C2Oc3c(C(N)=O)c(O)cc(O)c3[C@@]2(C)C1=O | 43.6 | 47.9 |  |  | 26 |  | 
2 | CC1=C(/C=C/C(C)=C/C=C/C(C)=C/C(=O)O)C(C)(C)CCC1 [TRETINOIN] | 14.1 | 14.1 |  |  | 22.9 |  | 
3 | CC1=C(/C=C/C(C)=C/C=C/C(C)=C\C(=O)Nc2ccccc2)C(C)(C)CC=C1c1cncnc1 | 26.9 | 22.9 | 7.01 |  | 31 |  | 
4 | CC1=C(/C=C/C(C)=C/C=C/C(C)=C\C(=O)Nc2ccccc2)C(C)(C)CC=C1c1cccnc1 | 25.1 | 39.8 | 8.32 |  | 47.4 |  | 

These reach a lower GI50 [1]. Values come first.

Row | GI50 [1] [µM] | GI50 [3] [µM] | GI50 [5] [µM] | GI50 [7] [µM] | Compound | GI50 [2] [µM] | GI50 [4] [µM] | GI50 [6] [µM]
5 | 4.95 | 4.57 | 0.4 | 3.89 | CC1=C(/C=C/C(C)=C/C=C/C(C)=C\C(=O)Nc2ccc(F)cc2)C(C)(C)CCC1n1ccnc1 (stereo unspecified) | 25.1 | 30.2 | 8.12
6 | 5.88 | 7.24 | 9.77 | > 100 | CC1=C(/C=C/C(C)=C/C=C/C(C)=C\C(=O)NCc2ccccc2)C(C)(C)CCC1n1ccnc1 (stereo unspecified) | 10.7 | > 100 | > 100
7 | 1.41 | 2.45 | 1.93 |  | CC1=C(/C=C/C(C)=C/C=C/C(C)=C\C(=O)NCc2ccc(F)cc2)C(C)(C)CCC1n1ccnc1 (stereo unspecified) | 5.5 |  | 
8 | 11.5 | 19.1 | 4.96 |  | CC1=C(/C=C/C(C)=C/C=C/C(C)=C\C(=O)NCc2ccc(O)cc2)C(C)(C)CC=C1c1cncnc1 | 11.5 |  | 
